According to publication PMC6401406 (Theranostics, 2019):
Like-named read-outs stand apart in the source and are kept apart here.

Key:
[1] = format: in vivo, Sprague-Dawley rats; details: for Tmax: male, Sprague-Dawley, rat, iv, 30 mg/kg
Procedure, shortened: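 Male 8-week-old Sprague-Dawley rats were acclimated ≥1 week, fasted 12 h, then given a single i.v. 30 mg kg-1 dose. Lung, liver, kidney, spleen, heart and heparinized plasma were collected at 0, 10, 30, 60, 120 and 240 min. Organs were saline-washed and stored at -80 °C. Sections underwent MALDI MSI with internal-standard correction; homogenates underwent LC-MS/MS. Identity was confirmed by accurate mass and tandem MS. Mean ± SD, three animals.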

[2] = cited from earlier work
[3] = cited from earlier work; remark: listed apart in the source

Time of maximum concentration of demethylated metabolite in liver ([1]; rat liver after i.v. tetrandrine 30 mg kg^-1)	Detection of metabolite in liver tissue ([1]; rat liver after i.v. tetrandrine, MALDI MSI, accurate mass and tandem MS)	Tmax ([1]; kidney)	Tmax ([1]; liver)	Tmax ([1]; lung)	Compound	Relatively non-toxic dose [2]	Half-life (t1/2) in blood versus heart ([3]; after i.v. administration)	Uptake efficiency in spleen versus other tissues [3]	Tmax in spleen ([3]; post-dose, spleen)	Distribution within kidney ([1]; rat kidney, 60 min post-dose, 3D MALDI imaging)
4 h	detected	–	–	–	demethylated tetrandrine	–	–	–	–	–
–	–	30 min	120 min	10 min	COc1ccc2cc1Oc1ccc(cc1)C[C@H]1c3cc(c(OC)cc3CCN1C)Oc1c(OC)c(OC)cc3c1[C@H](C2)N(C)CC3 [tetrandrine, Tetrandrine]	up to 90 mg kg^-1 body weight	generally similar	higher in spleen than other tissues	270 min	mainly distributed in the cortex of kidney
